Source: ChEMBL document CHEMBL1140055, “Mixed-lineage kinase 1 and mixed-lineage kinase 3 subtype-selective dihydronaphthyl[3,4-a]pyrrolo[3,4-c]carbazole-5-ones: optimization, mixed-lineage kinase 1 crystallography, and oral in vivo activity in 1-methyl-4-phenyltetrahydropyridine models” (J Med Chem, 2008)

Experiments:
[1] = molecular target: T1, Mitogen-activated protein kinase kinase kinase 9 (Homo sapiens, UniProt P80192); experiment: Inhibition of GST-fused human MLK1 expressed in CHO cells assessed as MKK4 phosphorylation; type: cell-based
Procedure, shortened: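 CHO cells transfected with MLK1 plus dominant-negative MKK4 cDNA; phospho-MKK4 quantified by ELISA; IC50 derived.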
Target sequence in this assay (P80192 whole entry, the tested form may be a part): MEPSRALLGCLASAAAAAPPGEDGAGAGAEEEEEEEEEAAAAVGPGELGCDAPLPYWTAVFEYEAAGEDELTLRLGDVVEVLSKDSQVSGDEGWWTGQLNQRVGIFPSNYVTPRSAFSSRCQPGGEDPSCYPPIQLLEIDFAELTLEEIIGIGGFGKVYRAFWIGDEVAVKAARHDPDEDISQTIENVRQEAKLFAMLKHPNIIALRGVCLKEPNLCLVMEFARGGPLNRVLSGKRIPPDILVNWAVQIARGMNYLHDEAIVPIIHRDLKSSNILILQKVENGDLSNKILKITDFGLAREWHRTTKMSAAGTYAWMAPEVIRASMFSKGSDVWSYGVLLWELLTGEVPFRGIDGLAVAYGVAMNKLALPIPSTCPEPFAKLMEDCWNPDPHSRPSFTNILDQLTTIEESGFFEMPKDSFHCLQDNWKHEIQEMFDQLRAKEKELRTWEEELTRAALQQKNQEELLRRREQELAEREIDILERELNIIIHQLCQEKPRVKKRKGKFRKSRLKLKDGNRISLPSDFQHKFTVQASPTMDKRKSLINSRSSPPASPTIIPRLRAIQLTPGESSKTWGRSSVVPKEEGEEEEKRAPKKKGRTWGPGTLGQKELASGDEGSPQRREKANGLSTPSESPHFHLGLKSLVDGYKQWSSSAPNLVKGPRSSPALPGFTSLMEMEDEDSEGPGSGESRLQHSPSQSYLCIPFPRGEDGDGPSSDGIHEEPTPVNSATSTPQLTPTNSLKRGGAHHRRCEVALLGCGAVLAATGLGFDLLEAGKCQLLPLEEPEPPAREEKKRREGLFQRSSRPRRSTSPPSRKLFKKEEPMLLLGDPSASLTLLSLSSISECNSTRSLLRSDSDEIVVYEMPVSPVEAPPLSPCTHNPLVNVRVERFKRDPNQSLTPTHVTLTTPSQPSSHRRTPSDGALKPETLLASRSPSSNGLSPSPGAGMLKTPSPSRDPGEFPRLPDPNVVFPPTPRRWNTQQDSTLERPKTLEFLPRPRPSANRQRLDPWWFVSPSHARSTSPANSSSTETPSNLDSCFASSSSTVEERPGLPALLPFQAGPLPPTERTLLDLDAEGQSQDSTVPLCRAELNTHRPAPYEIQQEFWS

[2] = molecular target: T1, Mitogen-activated protein kinase kinase kinase 9; experiment: Inhibition of GST-fused human MLK1
Procedure, shortened: (§1)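 GST fusions of human MLK kinase domains from baculovirus (50 ng MLK1_KD, 150 ng MLK2_KD/LZ, 100 ng MLK3_KD), substrate 500 µg/mL myelin basic protein. Buffer 20 mM Hepes pH 7.2, 5 mM EGTA, 15 mM MgCl2, 1 mM DTT, 25 mM β-glycerophosphate, 0.1% BSA, 2% DMSO.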
Target sequence in this assay (P80192 whole entry, the tested form may be a part): as above

[3] = molecular target: T2, Mitogen-activated protein kinase kinase kinase 11 (Homo sapiens, UniProt Q16584); experiment: Inhibition of GST-fused human MLK3 at 1 uM
Procedure, shortened: (§2)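 Baculovirus-expressed GST fusions of human MLK1 or MLK3 kinase domain (50 ng MLK1, 100 ng MLK3), myelin basic protein substrate at 500 µg/mL.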
Target sequence in this assay (Q16584 whole entry, looked up, the tested form may be a part): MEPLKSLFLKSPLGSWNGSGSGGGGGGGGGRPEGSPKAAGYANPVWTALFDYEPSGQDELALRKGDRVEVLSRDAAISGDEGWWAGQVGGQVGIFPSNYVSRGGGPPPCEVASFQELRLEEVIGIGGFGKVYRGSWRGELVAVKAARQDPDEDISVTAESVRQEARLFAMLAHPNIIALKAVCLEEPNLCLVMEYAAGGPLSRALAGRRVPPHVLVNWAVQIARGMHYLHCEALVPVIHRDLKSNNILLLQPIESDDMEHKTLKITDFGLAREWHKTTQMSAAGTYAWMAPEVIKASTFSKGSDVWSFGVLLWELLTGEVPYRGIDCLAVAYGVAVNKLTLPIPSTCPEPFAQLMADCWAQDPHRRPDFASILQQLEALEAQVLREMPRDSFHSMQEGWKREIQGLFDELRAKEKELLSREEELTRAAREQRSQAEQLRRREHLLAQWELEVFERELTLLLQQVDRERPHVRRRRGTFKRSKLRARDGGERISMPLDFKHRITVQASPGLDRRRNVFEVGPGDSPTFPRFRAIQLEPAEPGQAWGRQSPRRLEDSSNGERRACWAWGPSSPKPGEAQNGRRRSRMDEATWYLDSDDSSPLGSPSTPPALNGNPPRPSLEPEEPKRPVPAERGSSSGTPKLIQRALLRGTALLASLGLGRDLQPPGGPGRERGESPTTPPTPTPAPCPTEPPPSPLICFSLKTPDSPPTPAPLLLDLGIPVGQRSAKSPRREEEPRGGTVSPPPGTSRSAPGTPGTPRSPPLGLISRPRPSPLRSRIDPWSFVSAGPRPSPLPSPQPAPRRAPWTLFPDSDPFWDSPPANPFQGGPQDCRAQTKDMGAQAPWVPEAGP

[4] = molecular target: T1, Mitogen-activated protein kinase kinase kinase 9; experiment: Inhibition of GST-fused human MLK1 at 1 uM; procedure, shortened: as §2
Target sequence in this assay (P80192 whole entry, looked up, the tested form may be a part): as the sequence (P80192 whole entry, the tested form may be a part) above

[5] = molecular target: T2, Mitogen-activated protein kinase kinase kinase 11; experiment: Inhibition of GST-fused human MLK3; procedure, shortened: as §1
Target sequence in this assay (Q16584 whole entry, the tested form may be a part): as the sequence (Q16584 whole entry, looked up, the tested form may be a part) above

| SMILES | IC50 [1] | IC50 [2] | inhibition [3] | inhibition [4] | IC50 [5] |
| --- | --- | --- | --- | --- | --- |
| O=C1NCc2c1c1c(c3c2c2ccccc2n3CCO)CCc2cc(OC3CCCC3)ccc2-1 | 345 nM | 49 nM | 32% |  |  |
| COc1ccc2c(c1)CCc1c-2c2c(c3c1[nH]c1ccccc13)CNC2=O |  | 188 nM |  |  | 274 nM |
| O=C1NCc2c1c1c(c3[nH]c4ccccc4c23)CCc2cc(O)ccc2-1 |  |  | 0% | 9% |  |
| O=C1NCc2c1c1c(c3c2c2ccccc2n3CCO)CCc2cc(OCc3ccccn3)ccc2-1 |  |  | 30% | 36% |  |

Continued, values first:

| IC50 [1] | IC50 [2] | inhibition [3] | inhibition [4] | IC50 [5] | SMILES |
| --- | --- | --- | --- | --- | --- |
|  |  | 46% | 58% |  | N#CCCCOc1ccc2c(c1)CCc1c-2c2c(c3c4ccccc4n(CCO)c13)CNC2=O |
|  |  | 8% | 30% |  | N#CCOc1ccc2c(c1)CCc1c-2c2c(c3c4ccccc4n(CCO)c13)CNC2=O |
|  |  | 32% | 30% |  | O=C1NCc2c1c1c(c3c2c2ccccc2n3CCO)CCc2cc(OCC3CC3)ccc2-1 |
|  |  | 0% | 9% |  | O=C1NCc2c1c1c(c3c2c2ccccc2n3CCO)CCc2cc(OCCOCc3ccccc3)ccc2-1 |
|  |  | 46% |  |  | O=C1NCc2c1c1c(c3c2c2ccccc2n3CCO)CCc2cc(OCCO)ccc2-1 |
